Only some compounds are listed: those with a hit (about 3.7% of all), similar ones and a draw of the others.
Mdm2 ligase inh – MDM2-luciferase reporter signal enhancers, primary screen, MDM2 E3 ligase inhibitor project, cell-based, luminescence, 1536-well | AID 1230, 2008 | E3 ubiquitin-protein ligase Mdm2 (Homo sapiens), Q00987 | cell-based MDM2 ubiquitination luciferase reporter, 2 h; 0 = plate control, 100 = twice control, blank-subtracted | signal enhancement, % at 5 µM | actives 0.11% (n = 210,000);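 active = signal enhancement of 30% or more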;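 note: luminescence tracks abundance of the self-degrading MDM2-luciferase fusion protein; higher signal means inhibition of MDM2 E3 ligase activity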
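Test system: stable mammalian line carrying autodegrading MDM2–luciferase fusion reporter; quantity: 2000 cells in each well; times: 4 h cell settling then 2 h compound exposure, 37 °C; detection: luminescence with SteadyLite reagent, 15 min at room temperature; evaluation: percent signal gain over controls, blank-subtracted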
UPR XBP1 act – activators of adaptive XBP1 UPR arm, primary screen, cell-based, CHO-XBP1 luciferase reporter, luminescence, uHTS. activation, % at 20 µM. actives 0.33% (n = 330,000). IRE1-XBP1 UPR activation; percent of tunicamycin response, DMSO as zero;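 active = versus positive control, 20 µM dose yields 30% or more activation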;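 note: 100% = tunicamycin at 10 µg/mL and 0% = DMSO only wells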
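Material: CHO-XBP1 cells stably carrying IRE1-XBP1-driven luciferase reporter | Medium: F12 with 10% serum | Compound dosing: 20 µM single concentration, DMSO 1% | Incubation: Overnight seeding at 37 °C, 6 h compound treatment at 37 °C | Detection: Steady-Glo luminescence read | Read-out basis: % activation of reporter signal versus tunicamycin and DMSO controls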
CHOP UPR activ – activators of apoptotic CHOP UPR arm, primary screen, cell-based, CHO-CHOP luciferase reporter, luminescence, uHTS; UPR activation; percent of tunicamycin response over DMSO baseline; activation, % at 10 µM; actives 0.34% (n = 330,000); AID 449763, 2010;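 active = at 10 µM dose, activation of 40% or more, normalized to positive control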;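 note: 100% = tunicamycin at 10 µg/mL and 0% = DMSO alone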
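Evaluation: % reporter activation, DMSO baseline versus tunicamycin full activation; System: CHO-CHOP luciferase reporter cell line; Input: 500 cells/well; Incubation: 6 h compound treatment, 37 °C; Measured by: Steady-Glo luciferase luminescence; Dosing: one dose, 10 µM in 0.5% DMSO; Buffer or medium: F12 medium, 10% FBS; Benchmarks: positive tunicamycin 10 µg/mL, negative DMSO alone.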
Mdm2 MdmX PPI – inhibitors of human Mdm2-MdmX association, primary screen, cell-based, luminescence, split luciferase, SaOS-2, uHTS; Protein Mdm4 (Homo sapiens) + E3 ubiquitin-protein ligase Mdm2 (Homo sapiens), …; SaOS-2 split-luciferase Mdm2/MdmX complementation; inhibition, % at 8 µM; actives 3% (n = 330,000);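 active = inhibition of at least 50% at 8 µM in the primary screen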
Dynein transport – inhibitors of GR-EGFP nuclear translocation, primary screen, dynein cargo transport inhibitor project, imaging, high-content, 3617.4 mouse cells; test concentration mostly 20 µM; stimulated with dexamethasone, 1 µM; active compounds read low; z-score, hits read low; actives 0.47% (n = 220,000);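 active = plate z-score of nuclear minus cytoplasmic receptor signal below a set negative limit, without overly bright fluorescence or cell loss, cut at about -3.5 in these data, passing the limit was not always enough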;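 note: z-score of nuclear minus cytoplasmic ring GR-EGFP intensity difference per well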
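Also added: dexamethasone, 1.0 µM final. Medium: tet-free, stripped-serum medium. Detection: fixed, Hoechst-stained cells imaged at 10x for EGFP. Read-out: nuclear-to-cytoplasmic GR-EGFP distribution per well. Times: induction 48 h, compound 1 h, agonist 30 min.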
B2AR ag – beta2AR agonists driving receptor internalization, primary screen, cell-based, FAP fluorogen, flow cytometry. response, % (concentration not given with the values). Beta-2 adrenergic receptor (Homo sapiens), P07550. Am2.2-beta2AR cells. actives 0.43% (n = 340,000);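 active = response above a set limit, near 3 SD of response in nonfluorescent compounds, cut at about 42% in these data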
Beta2AR ag CP1 – beta2AR agonists via receptor internalization, confirmation, cell-based, FAP fluorogen, flow cytometry, single point, cherry pick 1 | shares compounds with B2AR ag | percent response (surface receptor), % at 10 µM | actives 25% (n = 1,100) | Am2.2-beta2AR cells, FAP surface receptor; active compounds read low | AID 540358, 2011;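 active = surface receptor percent response at or below 58%, roughly 3 SD from nonfluorescent compounds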
FAP fluor counter – flagged in Am2.2 fluorescence counterscreen for beta-2AR agonists. calls only at 10 µM. Am2.2 cells, FAP fluorogen flow cytometry; active compounds read low. 1,100 tested, under 10 active. shares compounds with B2AR ag;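 active = percent response below a set limit in fluorescence channel 1 and below 50% in channel 8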
An asterisk follows results filed as active; i = inactive; nt = no result given; + = active, no number; ! = not active in a repeat.

SMILES	Mdm2 ligase inh	UPR XBP1 act	CHOP UPR activ	Mdm2 MdmX PPI	Dynein transport	B2AR ag	Beta2AR ag CP1	FAP fluor counter
Cc1ccc(C(=O)Nc2cccc(C(F)(F)F)c2)cc1NC(=O)c1csc(-c2ccncc2)n1	-3.3	-4.1	3.7	18.4	0.237	90.6*	36.3*!	+!
CC(Oc1ccc(Cl)cc1Cl)c1nc(-c2ccc(NC(=O)c3ccccn3)cc2)no1 (stereo unspecified)	-18.7	-1.3	2.3	-18.7	0.182	82.3*	9.7*	i
CC1(C)C[C@H]2C3=CCC4[C@@]5(C)CC[C@H](O)[C@](C)(CO)C5CC[C@@]4(C)[C@]3(C)C[C@H]3O[C@@H]1[C@H](O)[C@]32CO (stereo partly specified)	nt	-2.6	-0.3	10.2	nt	-2.0	nt	nt
Cc1cc(Nc2ccccc2)nn1C(=O)c1ccc(Br)cc1	-23.8	1.0	-0.4	-14.0	-0.611	50.0*	121.2	i
CNCCCC1c2ccccc2C=Cc2ccccc21	nt	-10.1	0.6	39.3	0.00502	16.5	nt	nt
Oc1ccccc1Nc1nc(NCC2CCCO2)c2ccccc2n1 (stereo unspecified)	-4.8	3.2	1.0	18.6	-0.97	47.5*	8.6*	+
O=C(Cc1cccs1)Nc1cccc(-c2ccc3nncn3n2)c1	23.6	2.8	0.5	5.1	-0.196	4.3	nt	nt
COc1ccc(C(C)=O)cc1COc1ccc(Cl)cc1Cl	-4.3	-1.5	-0.2	14.5	1.14	49.7*	56.5*	i
c1ccc(CN2CCN(c3nc(NCc4ccco4)c4ccccc4n3)CC2)cc1	-15.9	-0.3	0.3	36.4	-1.36	9.2	101.6	i
Fc1ccc(-c2nn(-c3ccccc3)cc2CNCc2ccccc2)cc1	-1.9	-3.5	1.3	38.2	-0.379	44.2*	91.0	i
COc1ccc(N2CCN(C(=O)CSc3nc4nc(C)cc(C)n4n3)CC2)cc1	nt	-0.5	-0.5	-28.4	nt	-13.8	nt	nt

High-throughput results as filed in PubChem BioAssay.
